The IC50 is the concentration that inhibits the measured activity by half. A lower IC50 goes with inhibition by little substance.

This is an account of results in article PMC65698 (BMC Pharmacology, 2002).

The subject of series [1] is L1210/CPA cells. The following applies: 50 μM DEAB in vitro; cited from earlier work.
Series [2] deals with T1, mouse ALDH1A1 (Mus musculus, UniProt P24549).
T1 sequence (P24549 1-501): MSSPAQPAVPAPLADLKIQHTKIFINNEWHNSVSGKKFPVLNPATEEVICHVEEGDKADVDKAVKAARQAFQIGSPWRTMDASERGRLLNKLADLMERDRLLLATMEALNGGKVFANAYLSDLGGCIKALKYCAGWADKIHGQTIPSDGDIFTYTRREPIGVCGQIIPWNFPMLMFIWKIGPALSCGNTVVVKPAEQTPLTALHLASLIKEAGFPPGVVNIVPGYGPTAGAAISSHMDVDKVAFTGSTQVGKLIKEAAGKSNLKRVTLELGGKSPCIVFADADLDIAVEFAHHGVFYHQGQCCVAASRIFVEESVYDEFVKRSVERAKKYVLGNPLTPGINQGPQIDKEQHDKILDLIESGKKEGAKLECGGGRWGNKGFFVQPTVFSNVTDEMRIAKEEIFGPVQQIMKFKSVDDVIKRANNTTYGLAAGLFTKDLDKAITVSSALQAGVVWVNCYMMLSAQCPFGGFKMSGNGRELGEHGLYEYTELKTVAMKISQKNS
Format: biochemical. The settings on record: IC50 of DPAB, substrate propanal, 1 mM NAD, pH 8.4, mean ± average deviation.

The target of series [3] is T2, human ALDH1A1 (Homo sapiens, UniProt P00352).
T2 sequence (P00352 1-501): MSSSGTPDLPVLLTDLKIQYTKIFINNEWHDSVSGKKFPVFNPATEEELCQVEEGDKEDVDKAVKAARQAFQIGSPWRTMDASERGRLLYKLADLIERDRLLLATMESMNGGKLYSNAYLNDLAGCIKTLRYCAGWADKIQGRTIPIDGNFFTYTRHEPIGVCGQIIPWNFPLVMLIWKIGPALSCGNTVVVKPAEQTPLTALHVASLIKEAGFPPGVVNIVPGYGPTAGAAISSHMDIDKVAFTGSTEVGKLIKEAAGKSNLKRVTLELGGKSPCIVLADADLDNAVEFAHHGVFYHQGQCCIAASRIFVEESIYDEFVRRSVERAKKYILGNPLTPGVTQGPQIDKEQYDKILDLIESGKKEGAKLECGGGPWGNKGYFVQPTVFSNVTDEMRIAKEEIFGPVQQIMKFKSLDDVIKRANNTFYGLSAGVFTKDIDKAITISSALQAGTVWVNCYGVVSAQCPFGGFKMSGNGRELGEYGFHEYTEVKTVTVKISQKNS
Format: biochemical. The following applies: IC50 of DPAB, substrate propanal, 1 mM NAD, pH 8.4, mean ± average deviation.

Series [4] concerns HL-60 cells. The series is described as follows: HL-60 cell differentiation assay. Type of series: cell-based, human. The procedure, abridged:
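HL-60 cells grown in RPMI-1640 with 15% FBS, 50 U/mL penicillin and 0.5 mg/mL streptomycin; subcultured and treated at 2 × 10^5 cells/mL. Test compound added in DMSO or ethanol, with no media change or washout; 1 μM retinoic acid used as a reference retinoid. Aliquots mixed 1:1 with a solution of 1.0% BSA, 0.2% NBT and 1.0 μg/mL TPA, then incubated 45 min at 37°C. Purple-precipitate-positive cells scored by bright-field microscopy in a counting chamber; two observers each counted two fields of ≥200 cells per well.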

Series [5] concerns HL-60 cells. Nature of the series: HL-60 cell survival by Trypan blue dye exclusion. Format: cell-based, human. The settings on record: up to 144 hours. In a few lines: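 HL-60 cells grown in RPMI-1640 with 15% FBS and penicillin/streptomycin, seeded at 2 × 10^5 cells/mL. Exposed to test compound (in DMSO or ethanol) for up to 144 h without media replacement or washout. Survival assessed by Trypan blue dye exclusion.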

In series [6] the test system is ALDH1A1. The following applies: dipropyl vs diethyl analog; cited from earlier work.
Series [7] is described as follows: HPLC assay for stability of retinal in culture media. Format: physicochemical. The following applies: 10 μM retinal in RPMI 1640 plus 15% fetal bovine serum, 37°C, day 6, no cells. In a few lines:
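Retinal (10 μM) incubated in cell-free RPMI 1640 with 15% FBS at 37°C for six days. Media sampled every 24 h and extracted with 50% butanol:50% acetonitrile (v/v): vortexed 60 s, centrifuged 2 min at 16,000 × g. Organic layer diluted 1:5 in acetonitrile and run on reverse-phase C18 HPLC. Retinal and retinoic acid detected at 360 nm (retention 10.0 and 7.7 min).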

Turning to `CCN(CC)c1ccc(C=O)cc1` [DEAB, 4-(N, N-diethylamino) benzaldehyde], in series [1], the “Effect on resistance of L1210/CPA cells to 4-HC” value is “abolished the tumor cells' resistance to 4-HC”.

Consider `CCCN(CCC)c1ccc(C=O)cc1` [DPAB, 4-(N,N-dipropylamino)benzaldehyde], for which the half-maximal inhibitory concentration (IC50) was found to be 40 ± 10 nM in series [2] and 140 ± 40 nM in series [3]. Moreover, the “Effect on induction of differentiation by retinoic acid” value in series [4] (1 μM retinoic acid + 50 μM DPAB) was “did not alter the induction of differentiation by retinoic acid”. For the same molecule, the “Effect on cell viability” value in series [5] was “nor did it affect cell viability”. Also, the “Efficacy for inhibition of ALDH1A1 relative to DEAB” value in series [6] is reported as 10 fold.

For the molecule `CC1=C(/C=C/C(C)=C/C=C/C(C)=C/C=O)C(C)(C)CCC1` [all-trans retinal], the “Differentiation expressed as equivalent retinoic acid concentration” value in series [4] (exposure to 1 μM for 96 hours) was in the range of 0.05 to 0.1 µM. Moreover, in series [7], the “Retinal oxidized to retinoic acid in culture media” value is “less than 1%”.

As to `CC1=C(/C=C/C(C)=C/C=C/C(C)=C/C(=O)O)C(C)(C)CCC1` [retinoic acid, all-trans retinoic acid], in series [4] (continuous exposure to 1 μM for 96 hours), the “Cells differentiated to granulocytes (positive NBT staining)” value is listed as ~40%.
